Screens (PubChem BioAssay)
Rad51 HR inh = blocks human Rad51 in homologous recombination | Q06609 | hRad51 DNA strand exchange, fluorescence dequenching | inhibition, % at 10 µM | 0.085% of 200,000 active;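 active means inhibition above 40% at the single screening dose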;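 further: 0% = DMSO control wells and 100% = blanks with heterologous ssDNA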
Target sequence (Q06609 whole entry, looked up): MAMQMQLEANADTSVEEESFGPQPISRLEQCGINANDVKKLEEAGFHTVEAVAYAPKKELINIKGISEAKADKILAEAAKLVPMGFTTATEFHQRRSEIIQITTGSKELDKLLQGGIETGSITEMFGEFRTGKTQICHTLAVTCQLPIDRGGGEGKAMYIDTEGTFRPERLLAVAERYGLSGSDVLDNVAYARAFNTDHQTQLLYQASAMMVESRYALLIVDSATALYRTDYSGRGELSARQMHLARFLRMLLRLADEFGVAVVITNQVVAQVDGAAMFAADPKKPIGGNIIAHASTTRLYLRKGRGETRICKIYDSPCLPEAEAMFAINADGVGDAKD
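System: human Rad51 nucleoprotein filaments preassembled on unlabelled ssDNA. Reagent: labelled 47-mer dsDNA for strand exchange. Schedule: 30-min compound preincubation and 15-min exchange, both room temperature. Measured by: FRET fluorescence dequenching, excitation 485 nm, emission 520 nm. Read-out: Fluorescence-based percent inhibition, control- and blank-normalised. Benchmarks: plate controls and plate blanks.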
PMI act = increases human mannose-6-phosphate isomerase activity; 0.005% of 190,000 active; activation factor at 20 µM; AID 1214; P34949; purified human PMI, coupled resazurin fluorescence, 20 min; stronger effect = higher value; 1 = vehicle control, 0 substrate-free wells;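 active means activation factor of 2 or more at 20 µM, relative to plate controls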
Lmaj promast = Leishmania major promastigote growth inhibition; Leishmania major promastigotes, resazurin fluorescence viability; inhibition, % at 10 µM; 9% of 200,000 active; AID 1063; in the data active means inhibition above about 50%;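 further: promastigotes grown with compound for 44 hours at 28 °C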
WT yeast gro inh = growth inhibition of WT yeast, mitochondrial fusion screen. inhibition, % at 10 µM. mitochondrial fusion phenotypic screen, WT strain. AID 1362. 2.1% of 190,000 active; in the data active means inhibition above about 58%; tested in S. cerevisiae
m-calpain inh = inhibitors of pig calpain II; 0.37% of 220,000 active; inhibition, % at 16 µM; purified calpain II, fluorogenic peptide substrate, 30 min; AID 1236;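 active means inhibition above about 50%, limit read from the data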
PMI act hi M6P = activators of human phosphomannose isomerase at near-saturating mannose 6-phosphate. P34949. coupled PMI enzyme assay, resazurin fluorescence, 20 min; stronger effect = higher value; 1 = untreated enzyme, 0 = substrate-free blank. activation factor at 20 µM. 0.34% of 190,000 active. AID 1216;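 active means activation factor of 2 or more at 20 µM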
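Technique: Diaphorase-driven resazurin-to-resorufin fluorescence, excitation 544, emission 590 nm | Assay system: Human PMI in coupled enzyme assay | Times: Enzyme reaction with compound 20 min at room temperature | Medium: HEPES-buffered pH 7.4 with magnesium and detergent | Reagent: Mannose-6-phosphate 1.0 mM (near-saturating) plus 0.22 mM NADP+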
* = called active by the depositor; i = inactive; . = no result given. A selection: hits, their analogues and other compounds. The true share with any hit is near 9.8%.

SMILES	Rad51 HR inh	PMI act	Lmaj promast	WT yeast gro inh	m-calpain inh	PMI act hi M6P
Cc1cccn2c(=O)c3c(nc12)N1CCC(Cc2ccccc2)CC1C1(C3)C(=O)N(C)C(=O)N(C)C1=O (stereo not given)	-5	0.9	59*	32	-159	0.9
CC(NCc1ccccc1Cl)C(O)c1ccccc1 (stereo not given)	-6	0.9	3	17	8	1
COc1ccc(C(=O)C2CCCN(Cc3ccccn3)C2)c(OC)c1 (stereo not given)	9	.	-5	13	-19	.
COc1cc2c(cc1O)C[C@H]1NCCc3cc4c(c-2c31)OCO4	8	0.9	99*	4	-189	0.5
Cc1cccc(CN2CCCC(C(=O)c3cccc(OC(C)C)c3)C2)n1 (stereo not given)	15	.	60*	15	21	.
COC(=O)C1=C(c2ccc(S(C)(=O)=O)cc2)C[C@@H]2CC[C@H]1N2C(=O)NCCNC(C)=O	2	.	.	.	.	.
COCCNCCOc1ccc(C(C)(C)c2ccccc2)cc1	.	0.9	98*	7	4	1
CC1CN=C(NCCc2ccccc2)S1 (stereo not given)	25	1	3	1	0	1
O=C(c1ccc2c(c1)OCO2)C1CCCN(CC2CCCCC2)C1 (stereo not given)	.	0.9	91*	15	16	0.9
O=C(c1ccc(C(F)(F)F)cc1)C1CCCN(Cc2ccncc2)C1 (stereo not given)	0	0.9	89*	3	-9	0.9
COc1ccc(N2C(=O)/C(=C/c3cccs3)C(=O)NC2=S)cc1	19	.	.	.	-4	.
N/C(=N\[N+](=O)[O-])NCCCC(NC(=O)CNC(=O)c1ccccc1)C(=O)O (stereo not given)	.	1	-2	-4	17	0.9
Cc1ccc(Cn2nnnc2CN2CCC(n3nnc4cc(C(F)(F)F)ccc43)CC2)cc1	-9	0.7	53*	55	-6	0.8
c1ccc(P(c2ccccn2)c2ccccn2)cc1	6	1	0	2	2	0.9
O=C(/C=C/c1ccc2c(c1)OCO2)c1c(O)n(CCc2ccccc2)c(=O)[nH]c1=O	-7	.	.	.	-33	.
COC(=O)c1c(C)[nH]c(C(=O)C(Cc2ccccc2)N(C)C)c1C (stereo not given)	4	1	100*	3	3	1.1
Cc1nn(Cc2ccccc2)c(C)c1C(=O)OCC(=O)Nc1cccc(S(N)(=O)=O)c1	2	1	5	-11	-14	0.9
CCOc1cc(CNCCc2c[nH]c3ccccc23)cc(Cl)c1OCC	-24	0.8	4	86*	-3	0.9
CN(C)CCNC(=O)c1cccn(Cc2cc(C(F)(F)F)cc(C(F)(F)F)c2)c1=O	-8	0.9	-1	7	-62	0.8
N#CC1=C(N)Oc2c(c(=O)sc3ccccc23)C1c1cccnc1 (stereo not given)	-3	1.1	81*	7	4	1.1
CC(C)C12CN3CCN(CC(C3)C1O)C2 (stereo not given)	.	1	3	59*	-302	1
COC(=O)C1=Nc2ccccc2/C1=C\c1c(O)n(-c2ccc(OC)cc2)c(=O)[nH]c1=O	6	1.1	-3	5	-21	1.1
Cc1cc(C)[n+](C2C3CC4CC(C3)CC2C4)o1 (stereo not given)	.	1.2	17	10	21	1.1
CC(=O)OC1N=C(c2ccccc2)c2cc(Br)ccc2NC1=O (stereo not given)	2	1	85*	0	-1	1.1
CC1(C)CC(CCNCc2ccc3c(c2)OCO3)(Cc2ccccc2)CCO1 (stereo not given)	-6	.	89*	16	1	.
SMILES	Rad51 HR inh	PMI act	Lmaj promast	WT yeast gro inh	m-calpain inh	PMI act hi M6P
CC1CN2c3ccc([N+](=O)[O-])cc3CC3(C(=O)N(C)C(=O)N(C)C3=O)C2C(C)O1 (stereo not given)	9	.	.	.	-18	.
Cn1c(O)c(/C=C2\N=c3ccccc3=C2CCNC(=S)NC2CC2)c(=O)n(C)c1=O	.	.	.	.	-10	.
Cc1ccsc1C(=O)C1CCCN(Cc2ccc(-n3cccn3)cc2)C1 (stereo not given)	5	1	-1	-15	-7	1
O=C1NC(=O)N(CCC2=CCCCC2)C(=O)/C1=C\c1cccs1	1	1	55*	-16	-24	1
O=C(Nc1ccc2c(c1)OCO2)c1cn(Cc2ccc(F)cc2)nn1	11	1	10	19	-33	0.9
COc1ccc2cc(C(=O)C3CCCN(C4CCOCC4)C3)ccc2c1 (stereo not given)	18	1	99*	5	i	1
O=C(Nc1nc(-c2ccccc2)c(-c2ccccc2)s1)c1ccc(S(=O)(=O)N(CCCl)CCCl)cc1	-6	1	74*	-11	-134	1
CCSc1cc(C2C(C#N)=C(N)Oc3n[nH]c(C)c32)c(C)o1 (stereo not given)	3	0.8	94*	3	10	1
CC1(C(O)(C#CCN2CCCCC2)c2ccccc2)CCCC1 (stereo not given)	-150	1.1	46	16	21	1
CCOC(=O)c1c(C)n(Cc2ccccc2)c2ccc(OCC(O)Cn3nc(C)cc3C)cc12 (stereo not given)	1	0.8	18	66*	13	0.9
Cc1nn(Cc2c(Cl)cccc2Cl)c(Cl)c1C(=O)O	10	1.1	-5	1	-21	1.1
COc1cc2c(cc1OC)-c1c(OC)c(OC)cc3c1C(C2)N(C)CC3 (stereo not given)	-5	0.9	2	-2	-44	0.6
Cc1ncc(CN2CCCC(C(=O)c3ccc(C(C)(C)C)cc3)C2)s1 (stereo not given)	-8	0.9	91*	31	26	0.9
CCOP(=O)(OCC)C(NS(=O)(=O)c1ccccc1)C(Cl)(Cl)Cl (stereo not given)	0	.	-6	-13	-28	.
O=C(NCCCN1CCOCC1)C(Cl)(Cl)Cl	-3	1.1	53*	-5	-6	1.1
O=[N+]([O-])c1ccc(N2CCNCC2)cc1NCc1ccco1	0	0.9	101*	-19	32	0.6
OC(COCc1ccc(Cl)cc1)CN1CC=C(c2ccccc2)CC1 (stereo not given)	3	1	88*	51	12	1
CCCCCSc1cc(OC)c(CCNC)cc1OC	-8	1	100*	6	5	0.9
NCCc1c[nH]c2ccccc12	1	1	-3	-7	-12	1
O=c1[nH]c(=O)n(Cc2ccccc2Cl)c(O)c1/C=C1/C=CC=N1	-45	1	24	-9	2	1
COC(=O)c1ccc(C(C(=O)NC2CCCCC2)N(CCN2CCOCC2)C(=O)Cc2cccs2)cc1 (stereo not given)	0	1.1	-7	14	36	1.1
Cc1nccn1Cc1ccc(Cl)nc1	7	1.2	-7	3	-15	1.1
Cc1ncc(CN2CCCC(C(=O)c3cccc(Cl)c3)C2)s1 (stereo not given)	6	0.9	85*	0	8	0.9
CCCCOc1ccc(CCN)cc1Cl	4	0.9	89*	14	17	0.9
Fc1ccc(Cn2nnnc2C(c2ccc(Cl)cc2)N2CC=C(c3ccc(F)cc3)CC2)cc1 (stereo not given)	-6	0.8	99*	29	21	0.9
CCOC(=O)C(O)(c1ccc(N(CC)S(=O)(=O)c2ccccc2)cc1)C(F)(F)F (stereo not given)	-5	0.9	100*	-4	8	0.9
